Results taken from PMC9647114 (Journal of Clinical and Translational Hepatology, 2022).
Bridges are numbered along the chain shown (N, C = ends). Where no end group is shown, it is not given here.

Tests used:
HCC-LM3 cells = assay: Confocal fluorescence microscopy of probe binding to HCC-LM3 cells; type: cell-based, human; details: 6 nM probe, 2 h incubation, Fig. 1B
Method in brief: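 HCC-LM3 cells were grown on glass coverslips for 24 h, then incubated with 6 nM Cy7-labelled probe for 2 h and washed three times in PBS. They were fixed in 4% paraformaldehyde, permeabilised with 0.2% Triton X-100 and blocked with 5% BSA. Staining used rabbit anti-integrin α6 (1:250, overnight, 4°C), then fluorescein goat anti-rabbit (1:1,000, 1 h, 37°C), with DAPI for nuclei. Imaged by confocal microscopy.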

orthotopic HCC lesions = assay: NIRF imaging with Cy5 probe, orthotopic HCC mice; type: in vivo; details: i.v., Supplementary Fig. 1
H22 cells = assay: CCK-8 in vitro cytotoxicity assay; type: cell-based, mouse; details: 0 to 500 nM, 48 h or 72 h, Supplementary Fig. 3
Method in brief: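 H22 mouse hepatoma cells grown in DMEM with 10% FBS and 1% pen/strep at 37°C, 5% CO2. Cells were seeded at 3×10^3 per well and left 24 h, then exposed to the Cy7-labelled peptide probe at 0–500 nM for 48 h or 72 h. CCK-8 reagent was then added for 2 h, and absorbance was read at 450 nm.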

[1] = system: orthotopic HCC-LM3 tumors; assay: NIRF imaging, orthotopic HCC-LM3 tumor model; type: in vivo, mice; details: post-injection; sustained until 24 h
[2] = system: orthotopic HCC-H22 tumors; assay: NIRF imaging and biodistribution, orthotopic HCC-H22 tumor model; type: in vivo, mice; details: orthotopic HCC-H22, tumor and major organs 48 h after injection, Fig. 3
Method in brief: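 Nude mice carried orthotopic luciferase-tagged H22 liver lesions and received Cy7-labelled probe or Cy7-control peptide i.v. by tail vein. NIRF imaging used 740 nm excitation and a 780 nm filter. Mice were killed 48 h post-injection, and tumor, heart, liver, spleen, kidney, lung and brain were imaged ex vivo. Organ fluorescence intensity was quantified.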

[3] = system: subcutaneous HCC-LM3 tumors; assay: Photoacoustic imaging, subcutaneous HCC-LM3 tumors; type: in vivo, mice; details: after i.v. injection, 0 to 48 h
[4] = system: subcutaneous HCC-LM3 tumor; assay: NIRF imaging and ex vivo biodistribution, subcutaneous HCC-LM3 tumor model; type: in vivo; details: mice, i.v., statement of the discussion
major organs = assay: In vivo toxicity by H&E staining of major organs; details: imaging dose; heart, spleen, lung, kidney, brain of H22 tumor-bearing nude mice vs control group, Supplementary Fig. 9
integrin a6 = details: peptide identified by phage display; cited from earlier work

In the case of “CGGGGGGGC (cysteine pairing not given here) [Cy7-control, reference compound]”, the “Fluorescence signal in cells by confocal microscopy” value (HCC-LM3 cells) is reported as “no fluorescence response”.

For “CRWYDENAC (disulfide 1-9 (inferred)) [Cy5-RWY]”, the “Homing of probe to HCC lesions (NIRF)” value (orthotopic HCC lesions) was “specifically homed to HCC lesions”.

With “CRWYDENAC (disulfide 1-9 (inferred)) [Cy7-RWY]” the “Cytotoxicity (cell viability, CCK-8)” value (H22 cells) was “no significant cytotoxicity”, the “Time at which tumor fluorescence signal reached a steady level” value [1] was 6 h and the “Ex vivo fluorescence signal in tumors” value [2] was “high level of the fluorescence signal”. For the same sequence, the “Time at which NIRF and PA signals in the tumor peaked” value [3] was 24 h, the “Time at which NIRF and PA signals started to accumulate in the tumor” value [3] was 2 h and the Renal clearance [4] was “fast renal clearance”. For the same sequence, the “Fluorescence signal in cells by confocal microscopy” value (HCC-LM3 cells) was “Strong red fluorescence signals” and the “Cell and tissue damage in major organs (H&E)” value (major organs) was “did not find significant cell and tissue damage”.

In the case of “CRWYDENAC (disulfide 1-9 (inferred)) [RWY]”, the “Binding to integrin a6” value (integrin a6) is listed as “high specificity and affinity”.
